# Molecular target: mGluR2 (Rattus norvegicus, UniProt P31421)
# Test: PET imaging of brain uptake and blocking in rats
# Assay type: in vivo, Sprague Dawley rats
# Conditions: blocker 4 mg/kg i.v. 10 min before [18F]8, 1–10 min time window
# Procedure, shortened: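 Male Sprague Dawley rats (275–400 g) under isoflurane/nitrous oxide (1.0–1.5% isoflurane), tail vein catheterized. Dynamic 60-min PET started at i.v. injection of the 18F radioligand (20–41 MBq). Unlabeled blocker in saline with 10% ethanol and 10% Tween 20 was given 4 mg/kg i.v. 10 min before the radioligand. Percent change in regional brain uptake versus baseline scans was taken at 1–10 min.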
# Chain of mGluR2 (P31421 19-872): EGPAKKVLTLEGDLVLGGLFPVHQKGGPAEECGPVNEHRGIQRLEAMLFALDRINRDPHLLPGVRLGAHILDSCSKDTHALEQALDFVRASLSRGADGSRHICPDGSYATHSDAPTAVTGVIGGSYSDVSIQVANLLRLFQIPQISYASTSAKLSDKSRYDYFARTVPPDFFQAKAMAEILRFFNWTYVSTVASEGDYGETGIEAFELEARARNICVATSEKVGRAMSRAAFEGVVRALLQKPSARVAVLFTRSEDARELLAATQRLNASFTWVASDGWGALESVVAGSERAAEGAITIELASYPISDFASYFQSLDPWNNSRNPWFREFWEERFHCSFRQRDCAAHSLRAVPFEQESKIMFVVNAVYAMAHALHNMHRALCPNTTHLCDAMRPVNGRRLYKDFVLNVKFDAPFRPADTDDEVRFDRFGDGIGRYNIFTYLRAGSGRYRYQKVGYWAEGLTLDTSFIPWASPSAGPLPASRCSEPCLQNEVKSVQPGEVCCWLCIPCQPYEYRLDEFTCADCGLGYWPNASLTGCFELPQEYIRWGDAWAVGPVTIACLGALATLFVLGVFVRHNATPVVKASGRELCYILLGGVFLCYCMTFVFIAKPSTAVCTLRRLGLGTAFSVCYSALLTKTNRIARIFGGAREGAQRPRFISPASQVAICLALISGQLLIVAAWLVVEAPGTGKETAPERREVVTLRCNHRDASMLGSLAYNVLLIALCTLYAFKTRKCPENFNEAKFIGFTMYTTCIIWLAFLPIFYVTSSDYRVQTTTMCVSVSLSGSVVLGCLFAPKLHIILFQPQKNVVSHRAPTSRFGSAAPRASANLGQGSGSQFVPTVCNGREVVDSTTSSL
compound,measurement,value
"Fc1ccc(N2CCN(Cc3ccn4c(CC5CC5)nnc4c3C(F)(F)F)CC2)c(F)c1 [compound 8, 8-trifluoromethyl-3-cyclopropylmethyl-7-[(4-(2,4-difluorophenyl)-1-piperazinyl)methyl]-1,2,4-triazolo[4,3-a]pyridine]",decrease of [18F]8 uptake in cerebellum (blocking effect),18.8%
